Measurements from ChEMBL document CHEMBL1649137, “Genetic analysis of factors affecting susceptibility of Bacillus subtilis to daptomycin” (2009).
Converted amounts (≈) assume the structure as drawn.

Assays:
Bacillus subtilis [1] = experiment: Antibacterial activity against Bacillus subtilis W168 mutant with alteration in membrane composition at 25 degC by liquid growth inhibition assay; format: functional
Outline: (§1)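 Mid-log cells diluted to 5 × 10^5 CFU/ml in Mueller-Hinton broth with 50 mg/liter Ca2+. At least 10 concentrations near the predicted MIC, plus an untreated control, present from the start. Growth followed by OD600. Inhibition: final 24 h OD600 <0.05. MIC is the mode of at least triplicates.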

Bacillus subtilis [2] = experiment: Induction of ywrE gene expression in Bacillus subtilis W168 by microarray analysis; format: functional
Outline: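 W168 cultures in Mueller-Hinton broth with 50 mg/liter Ca2+, 37°C with shaking, grown to mid-log phase (OD600 0.4) from a 1:1,000 overnight dilution. Split: one half given 1 μg/ml daptomycin for 20 min, the other left untreated. Total RNA from three biological replicates; cDNA labeled with Alexa Fluor 555 or 647 and hybridized 16 to 18 h at 42°C. Induction = treated/untreated signal intensity, duplicate spots on three arrays.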

Bacillus subtilis [3] = experiment: Decrease in lmrB gene expression in Bacillus subtilis W168 by microarray analysis; format: functional
Outline: (§2)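 W168 grown in Ca2+-supplemented Mueller-Hinton broth at 37°C to OD600 0.4, split, and one half exposed to 1 μg/ml daptomycin for 20 min. Total RNA from three biological replicates; cDNA labeled with Alexa Fluor 555/647 and co-hybridized at 42°C for 16–18 h. Genes with summed intensity <20 or SD > mean were dropped. Fold change is treated/untreated signal, from ≥6 spot measurements.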

Bacillus subtilis [4] = experiment: Induction of murG gene expression in Bacillus subtilis W168 by microarray analysis; format: functional; outline: as §2
Bacillus subtilis [5] = experiment: Antibacterial activity against liaGFSR gene-deficient Bacillus subtilis W168 mutant by liquid growth inhibition assay; format: functional
Outline: (§3)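 Daptomycin MIC by liquid growth inhibition. Overnight cultures diluted 1:100, grown to mid-log, rediluted to 5 × 10^5 CFU/ml in Mueller-Hinton broth with 50 mg/liter Ca2+. At least 10 concentrations near the predicted MIC, plus a no-drug control, added at start; 200 μl. OD600 read every 20 min for 24 h at 37°C with shaking. Inhibition: 24 h OD600 <0.05. MIC is the mode of at least triplicates.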

Bacillus subtilis [6] = experiment: Induction of liaR gene expression in Bacillus subtilis W168 by microarray analysis; format: functional; outline: as §2
Bacillus subtilis [7] = experiment: Induction of ydaH gene expression in Bacillus subtilis W168 by microarray analysis; format: functional; outline: as §2
Bacillus subtilis [8] = experiment: Induction of yqjL gene expression in Bacillus subtilis W168 by microarray analysis; format: functional; outline: as §2
Bacillus subtilis [9] = experiment: Antibacterial activity against sigW and pspA gene-deficient Bacillus subtilis CU1065 mutant by liquid growth inhibition assay; format: functional; outline: as §3
Bacillus subtilis [10] = experiment: Antibacterial activity against liaH and yhcYZ gene-deficient Bacillus subtilis W168 mutant by liquid growth inhibition assay; format: functional; outline: as §3
Bacillus subtilis [11] = experiment: Induction of rodA gene expression in Bacillus subtilis W168 by microarray analysis; format: functional; outline: as §2
Bacillus subtilis [12] = experiment: Antibacterial activity against liaH and pspA gene-deficient Bacillus subtilis CU1065 mutant by liquid growth inhibition assay; format: functional; outline: as §3
Bacillus subtilis [13] = experiment: Antibacterial activity against sigXW gene-deficient Bacillus subtilis CU1065 double mutant by liquid growth inhibition assay; format: functional; outline: as §3
Bacillus subtilis [14] = experiment: Antibacterial activity against liaH, pspA and sigW gene-deficient Bacillus subtilis CU1065 mutant by liquid growth inhibition assay; format: functional; outline: as §3
Bacillus subtilis [15] = experiment: Decrease in ywdD gene expression in Bacillus subtilis W168 by microarray analysis; format: functional; outline: as §2
Bacillus subtilis [16] = experiment: Induction of ypbG gene expression in Bacillus subtilis W168 by microarray analysis; format: functional; outline: as §2
Bacillus subtilis [17] = experiment: Antibacterial activity against wild-type Bacillus subtilis; format: functional; outline: as §3
Bacillus subtilis [18] = experiment: Antibacterial activity against liaIH gene-deficient Bacillus subtilis W168 mutant by liquid growth inhibition assay; format: functional; outline: as §3
Bacillus subtilis [19] = experiment: Decrease in yvpB gene expression in Bacillus subtilis W168 by microarray analysis; format: functional; outline: as §2
Bacillus subtilis [20] = experiment: Decrease in ywhE gene expression in Bacillus subtilis W168 by microarray analysis; format: functional; outline: as §2
Bacillus subtilis [21] = experiment: Antibacterial activity against Bacillus subtilis W168 mutant by liquid growth inhibition assay; format: functional; outline: as §3
Bacillus subtilis [22] = experiment: Decrease in yvcB gene expression in Bacillus subtilis W168 by microarray analysis; format: functional; outline: as §2
Bacillus subtilis [23] = experiment: Antibacterial activity against des gene-deficient Bacillus subtilis W168 mutant with alteration in membrane composition at 25 degC by liquid growth inhibition assay; format: functional; outline: as §1
Bacillus subtilis [24] = experiment: Induction of sdpI gene expression in Bacillus subtilis W168 by microarray analysis; format: functional; outline: as §2
Bacillus subtilis [25] = experiment: Antibacterial activity against sigMWX gene-deficient Bacillus subtilis CU1065 triple mutant by liquid growth inhibition assay; format: functional; outline: as §3
Bacillus subtilis [26] = experiment: Induction of murB gene expression in Bacillus subtilis W168 by microarray analysis; format: functional; outline: as §2
Bacillus subtilis [27] = experiment: Antibacterial activity against ugtP gene-deficient Bacillus subtilis CU1065 mutant by liquid growth inhibition assay; format: functional; outline: as §3
Bacillus subtilis [28] = experiment: Induction of liaG gene expression in Bacillus subtilis W168 by microarray analysis; format: functional; outline: as §2
Bacillus subtilis [29] = experiment: Antibacterial activity against Bacillus subtilis CU1065 harboring IPTG-induced pgsA by liquid growth inhibition assay; format: functional; outline: as §3
Bacillus subtilis [30] = experiment: Induction of liaF gene expression in Bacillus subtilis W168 by microarray analysis; format: functional; outline: as §2
Bacillus subtilis [31] = experiment: Induction of liaH gene expression in Bacillus subtilis W168 by microarray analysis; format: functional; outline: as §2
Bacillus subtilis [32] = experiment: Antibacterial activity against liaH gene-deficient Bacillus subtilis CU1065 mutant by liquid growth inhibition assay
Bacillus subtilis [33] = experiment: Increase in yfiC gene expression in Bacillus subtilis W168 by microarray analysis
Bacillus subtilis [34] = experiment: Induction of ydjP gene expression in Bacillus subtilis W168 by microarray analysis; format: functional; outline: as §2
Bacillus subtilis [35] = experiment: Decrease in ydgK gene expression in Bacillus subtilis W168 by microarray analysis; format: functional; outline: as §2
Bacillus subtilis [36] = experiment: Induction of liaS gene expression in Bacillus subtilis W168 by microarray analysis; format: functional; outline: as §2
Bacillus subtilis [37] = experiment: Decrease in yvzC gene expression in Bacillus subtilis W168 by microarray analysis; format: functional; outline: as §2
Bacillus subtilis [38] = experiment: Decrease in fabHA gene expression in Bacillus subtilis W168 by microarray analysis; format: functional; outline: as §2
Bacillus subtilis [39] = experiment: Decrease in ypeB gene expression in Bacillus subtilis W168 by microarray analysis; format: functional; outline: as §2
Bacillus subtilis [40] = experiment: Induction of bcrC gene expression in Bacillus subtilis W168 by microarray analysis; format: functional; outline: as §2
Bacillus subtilis [41] = experiment: Induction of yhcY gene expression in Bacillus subtilis W168 by microarray analysis; format: functional; outline: as §2
Bacillus subtilis [42] = experiment: Decrease in fabHB gene expression in Bacillus subtilis W168 by microarray analysis; format: functional; outline: as §2
Bacillus subtilis [43] = experiment: Antibacterial activity against mprF gene-deficient Bacillus subtilis CU1065 mutant by liquid growth inhibition assay; format: functional; outline: as §3
Bacillus subtilis [44] = experiment: Induction of liaI gene expression in Bacillus subtilis W168 by microarray analysis; format: functional; outline: as §2
Bacillus subtilis [45] = experiment: Antibacterial activity against sigMWX and pspA gene-deficient Bacillus subtilis CU1065 mutant by liquid growth inhibition assay; format: functional; outline: as §3
Bacillus subtilis [46] = experiment: Antibacterial activity against pssA gene-deficient Bacillus subtilis CU1065 mutant by liquid growth inhibition assay; format: functional; outline: as §3
Bacillus subtilis [47] = experiment: Antibacterial activity against psd gene-deficient Bacillus subtilis CU1065 mutant by liquid growth inhibition assay; format: functional; outline: as §3
Bacillus subtilis [48] = experiment: Antibacterial activity against liar gene-deficient Bacillus subtilis W168 mutant by liquid growth inhibition assay; format: functional; outline: as §3
Bacillus subtilis [49] = experiment: Antibacterial activity against mprF and pspA gene-deficient Bacillus subtilis CU1065 mutant by liquid growth inhibition assay; format: functional; outline: as §3

Structure (SMILES): CCCCCCCCCC(=O)N[C@@H](Cc1c[nH]c2ccccc12)C(=O)N[C@H](CC(N)=O)C(=O)N[C@@H](CC(=O)O)C(=O)N[C@@H]1C(=O)NCC(=O)N[C@@H](CCCN)C(=O)N[C@@H](CC(=O)O)C(=O)N[C@H](C)C(=O)N[C@@H](CC(=O)O)C(=O)NCC(=O)N[C@H](CO)C(=O)N[C@@H]([C@H](C)CC(=O)O)C(=O)N[C@@H](CC(=O)c2ccccc2N)C(=O)O[C@@H]1C
- MIC (Bacillus subtilis [1]): 0.7 µg/mL (≈ 0.432 µM)
- fold change (FC) (Bacillus subtilis [2]): 2.1
- fold change (FC) (Bacillus subtilis [3]): 0.5
- fold change (FC) (Bacillus subtilis [4]): 2.4
- MIC (Bacillus subtilis [5]): 0.5 µg/mL (≈ 0.309 µM)
- fold change (FC) (Bacillus subtilis [6]): 75
- fold change (FC) (Bacillus subtilis [7]): 6.2
- fold change (FC) (Bacillus subtilis [8]): 7.8
- MIC (Bacillus subtilis [9]): 0.8 µg/mL (≈ 0.494 µM)
- MIC (Bacillus subtilis [10]): 0.2 µg/mL (≈ 0.123 µM)
- fold change (FC) (Bacillus subtilis [11]): 2.7
- MIC (Bacillus subtilis [12]): 0.2 µg/mL (≈ 0.123 µM)
- MIC (Bacillus subtilis [13]): 0.9 µg/mL (≈ 0.555 µM)
- MIC (Bacillus subtilis [14]): 0.2 µg/mL (≈ 0.123 µM)
- fold change (FC) (Bacillus subtilis [15]): 5.3
- fold change (FC) (Bacillus subtilis [16]): 3.6
- MIC (Bacillus subtilis [17]): 1 µg/mL (≈ 0.617 µM)
- MIC (Bacillus subtilis [18]): 0.4 µg/mL (≈ 0.247 µM)
- fold change (FC) (Bacillus subtilis [19]): 14
- fold change (FC) (Bacillus subtilis [20]): 0.4
- MIC (Bacillus subtilis [21]): 1 µg/mL (≈ 0.617 µM)
- fold change (FC) (Bacillus subtilis [22]): 27
- MIC (Bacillus subtilis [23]): 0.4 µg/mL (≈ 0.247 µM)
- fold change (FC) (Bacillus subtilis [24]): 8.9
- MIC (Bacillus subtilis [25]): 0.6 µg/mL (≈ 0.37 µM)
- fold change (FC) (Bacillus subtilis [26]): 2
- MIC (Bacillus subtilis [27]): 0.9 µg/mL (≈ 0.555 µM)
- fold change (FC) (Bacillus subtilis [28]): 283
- MIC (Bacillus subtilis [29]): 1 µg/mL (≈ 0.617 µM)
- fold change (FC) (Bacillus subtilis [30]): 149
- fold change (FC) (Bacillus subtilis [31]): 1336
- MIC (Bacillus subtilis [32]): 0.4 µg/mL (≈ 0.247 µM)
- fold change (FC) (Bacillus subtilis [33]): 3.5
- fold change (FC) (Bacillus subtilis [34]): 2
- fold change (FC) (Bacillus subtilis [35]): 0.5
- fold change (FC) (Bacillus subtilis [36]): 126
- fold change (FC) (Bacillus subtilis [37]): 26
- fold change (FC) (Bacillus subtilis [38]): 2.3
- fold change (FC) (Bacillus subtilis [39]): 3.1
- fold change (FC) (Bacillus subtilis [40]): 3.1
- fold change (FC) (Bacillus subtilis [41]): 3.3
- fold change (FC) (Bacillus subtilis [42]): 2.8
- MIC (Bacillus subtilis [43]): 0.5 µg/mL (≈ 0.309 µM)
- fold change (FC) (Bacillus subtilis [44]): 1294
- MIC (Bacillus subtilis [45]): 0.5 µg/mL (≈ 0.309 µM)
- MIC (Bacillus subtilis [46]): 1 µg/mL (≈ 0.617 µM)
- MIC (Bacillus subtilis [47]): 1 µg/mL (≈ 0.617 µM)
- MIC (Bacillus subtilis [48]): 0.5 µg/mL (≈ 0.309 µM)
- MIC (Bacillus subtilis [49]): 0.5 µg/mL (≈ 0.309 µM)
